# Results gathered from unrelated publications.
# Compare with care: the assays were run in different laboratories.
# ST14: Suppressor of tumorigenicity 14 protein (ST14, Homo sapiens, UniProt Q9Y5Y6)
# CDK2 with cyclin A2: Cyclin-dependent kinase 2, with cyclin A2 (CDK2, Homo sapiens, UniProt P24941)
SMILES,target,assay,conditions,measurement,result
N=C(N)NCCC[C@H](NC(=O)C1(NC(=O)[C@H](Cc2cscn2)NC(=O)CCc2ccccc2)CCCC1)C(=O)c1nc2ccccc2s1,ST14,"enzyme activity, inhibitor",0.1 µM,remaining activity,84%
C=CC(=O)N1CCC(COCC(=O)N2CCN(c3nc(-c4cnc(N)nc4C(F)F)nc(N4CCOC[C@@H]4C)n3)CC2)CC1,"ALK tyrosine kinase receptor (ALK, Homo sapiens, UniProt Q9UM73, L1196M)","binding, competition with immobilised ligand",1 µM,remaining binding,77%
CNc1ncc2c(/C=C/C(=O)N3CCC(OC)CC3)nn(Cc3cccc(C(F)(F)F)c3)c2n1,"ALK tyrosine kinase receptor (ALK, Homo sapiens, UniProt Q9UM73)","enzyme activity, inhibitor, radiometric",1 µM,remaining activity,83%
CC[C@@H](C)[C@H](NC(=O)[C@H](Cc1cscn1)NC(=O)CCc1ccccc1)C(=O)N[C@@H](CCCNC(=N)N)C(=O)c1nc2ccccc2s1,ST14,"enzyme activity, inhibitor",0.1 µM,remaining activity,4%
CNC(=O)c1cc(Oc2ccc(NC(=O)Nc3ccc(Cl)c(C(F)(F)F)c3)cc2)ccn1,CDK2 with cyclin A2,"enzyme activity, inhibitor",20 nM,inhibition,43.1%
COc1cc(-c2cncc3c2CN(C)Cc2cc(N4CCNCC4)ccc2-3)cc(OC)c1OC,"Serine/threonine-protein kinase D3 (PRKD3, Homo sapiens, UniProt O94806)","enzyme activity, inhibitor",1 µM,remaining activity,92%
CC(=O)Nc1c(N)nc(SCC(=O)NN)[nH]c1=O,CDK2 with cyclin A2,"enzyme activity, inhibitor",1 µM,inhibition,73%
N=C(N)NCCC[C@H](NC(=O)[C@H](Cc1cccc(I)c1)NC(=O)[C@H](Cc1cscn1)NC(=O)CCc1ccccc1)C(=O)c1nc2ccccc2s1,ST14,"enzyme activity, inhibitor",0.1 µM,remaining activity,79%
CC(=O)Nc1c(N)nc(SCC(=O)N/N=C/c2ccc([N+](=O)[O-])cc2)[nH]c1=O,CDK2 with cyclin A2,"enzyme activity, inhibitor",200 pM,inhibition,1.89%
Cc1cc([C@@H](C)Nc2ccccc2C(=O)O)c2nc(N3CCC(F)(F)CC3)c(C#N)c(=O)n2c1,"Angiopoietin-1 receptor (TEK, Homo sapiens, UniProt Q02763)","binding, competition with immobilised ligand",10 µM,remaining binding,100%
